In ChEMBL document CHEMBL3425438, “Investigation of (E)-3-[4-(2-Oxo-3-aryl-chromen-4-yl)oxyphenyl]acrylic Acids as Oral Selective Estrogen Receptor Down-Regulators” (J Med Chem, 2015):
≈ marks a conversion by molar mass, not a printed value.

Assays:
[1] = Free plasma concentration in rat by LC-UV-MS analysis; assay type: ADME, cell-free
Method in brief: (§1)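 Equilibrium dialysis in plasma of the matching species at 37 °C; free and bound concentrations quantified by LC-UV-MS; reported as % free.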

[2] = Volume of distribution at steady state in Alderley Park Han Wistar rat at 0.5 mg/kg, iv; assay type: ADME, organism-based; set-up: dose 0.5 mg/kg, route intravenous; conditions: in vivo, read-out: Vdss
Method in brief: (§2)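 Fed CD-1 mice or Alderley Park Han Wistar rats, two animals per study; IV 0.5 mg/kg as aqueous solution of DMSO and cyclodextrin; clearance and Vss derived.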

MCF7 = assay: Inhibition of cell proliferation in human MCF7 cells after 7 days by laser scanning imaging cytometer analysis; assay type: functional, cell-based; conditions: MCF7, 168 h
Method in brief: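 MCF-7 cells plated in reduced-serum medium the day before; concentration response for 7 days; cell number by nucleic acid stain, read on laser scanning imaging cytometer; EC50 for decrease in proliferation.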

[3] = Volume of distribution at steady state in CD-1 mouse at 0.5 mg/kg, iv; assay type: ADME, organism-based; set-up: dose 0.5 mg/kg, route intravenous; conditions: in vivo, read-out: Vdss; method in brief: as §2
[4] = Oral bioavailability in Alderley Park Han Wistar rat at 1 mg/kg using 5% DMSO, 95% of a 30% aqueous cyclodextrin solution; assay type: ADME, organism-based; conditions: in vivo
Method in brief: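 Fed Han Wistar rats, two per study; oral 1 mg/kg solution in 5% DMSO, 95% of a 30% aqueous cyclodextrin solution; IV reference 0.5 mg/kg in aqueous DMSO/cyclodextrin.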

[5] = Free plasma concentration in human by LC-UV-MS analysis; assay type: ADME, cell-free; method in brief: as §1
[6] = Oral bioavailability in CD-1 mouse at 50 mg/kg using 0.5% polysorbate suspension; assay type: ADME, organism-based; conditions: in vivo
Method in brief: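 Fed CD-1 mice, two per study; oral 50 mg/kg 0.5% polysorbate suspension; IV reference 0.5 mg/kg aqueous DMSO/cyclodextrin.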

[7] = Free plasma concentration in mouse by LC-UV-MS analysis; assay type: ADME, cell-free; method in brief: as §1
[8] = Octanol-buffer partition coefficient, log D of the compound at ratio of 1:100 at pH 7.4 by shake-flask method; assay type: physicochemical
[9] = Dissociation constant, pKa of the compound by potentiometric analysis […] phenol; assay type: physicochemical
Method in brief: (§3)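 pKa (acid and phenol) by potentiometric titration.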

[10] = Intrinsic clearance in rat hepatocytes measured per 10^6 cells; assay type: ADME, cell-based, Hepatocyte; conditions: read-out: CLH
Estrogen receptor [11] = molecular target: T1, Estrogen receptor (Homo sapiens, UniProt P03372); assay: Binding affinity to ER alpha (unknown origin) by LanthaScreen TR-FRET competitive binding assay
T1 sequence (P03372 whole entry): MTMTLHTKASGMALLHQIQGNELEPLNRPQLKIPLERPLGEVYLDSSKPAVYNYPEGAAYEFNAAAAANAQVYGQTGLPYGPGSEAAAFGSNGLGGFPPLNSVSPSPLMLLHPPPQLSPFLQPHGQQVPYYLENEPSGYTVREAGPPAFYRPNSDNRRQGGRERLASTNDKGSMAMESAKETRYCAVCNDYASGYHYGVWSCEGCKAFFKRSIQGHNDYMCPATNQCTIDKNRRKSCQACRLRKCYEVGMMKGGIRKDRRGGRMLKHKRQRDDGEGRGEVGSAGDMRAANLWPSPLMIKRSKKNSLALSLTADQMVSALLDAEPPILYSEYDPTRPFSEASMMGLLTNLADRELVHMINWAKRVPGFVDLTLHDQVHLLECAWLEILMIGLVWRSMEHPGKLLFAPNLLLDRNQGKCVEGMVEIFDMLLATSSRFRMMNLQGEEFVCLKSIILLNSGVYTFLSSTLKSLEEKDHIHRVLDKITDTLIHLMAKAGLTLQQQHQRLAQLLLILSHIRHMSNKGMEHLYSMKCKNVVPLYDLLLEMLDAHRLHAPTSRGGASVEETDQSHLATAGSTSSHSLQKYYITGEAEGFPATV
Method in brief: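 LanthaScreen TR-FRET ERα competitive binding; 12-point half-log concentration response; TR-FRET emission ratio read on microplate reader; IC50 reported.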

[12] = Intrinsic clearance in human hepatocytes measured per 10^6 cells; assay type: ADME, cell-based, Hepatocyte; conditions: read-out: CLH
Estrogen receptor [13] = molecular target: T1, Estrogen receptor; assay: Suppression of ER alpha in human MCF7 cells after 24 hrs by immunostaining analysis; assay type: cell-based
Estrogen receptor [14] = molecular target: T1, Estrogen receptor; assay: Antagonist activity at ER alpha in human MCF7 cells assessed as inhibition of estradiol-induced PR expression treated for 24 hrs after incubation with estradiol for 30 mins by laser scanning imaging cytometer analysis; assay type: cell-based
[15] = Thermodynamic solubility of the compound in 0.1 M aqueous phosphate buffer at 25 degC at pH 7.4 after 24 hrs; assay type: physicochemical; conditions: read-out: Therm_solubility
[16] = Apparent permeability from apical to basolateral side in human Caco2 cells; assay type: ADME, cell-based; conditions: Caco-2
[17] = Dissociation constant, pKa of the compound by potentiometric analysis; assay type: physicochemical; method in brief: as §3
[18] = Clearance in Alderley Park Han Wistar rat at 0.5 mg/kg, iv; assay type: ADME, organism-based; set-up: dose 0.5 mg/kg, route intravenous; conditions: in vivo
[19] = molecular target: Voltage-gated inwardly rectifying potassium channel KCNH2 (Homo sapiens, UniProt Q12809); assay: Inhibition of hERG channel by electrophysiology; assay type: toxicity
Voltage-gated inwardly rectifying potassium channel KCNH2, sequence (Q12809 whole entry): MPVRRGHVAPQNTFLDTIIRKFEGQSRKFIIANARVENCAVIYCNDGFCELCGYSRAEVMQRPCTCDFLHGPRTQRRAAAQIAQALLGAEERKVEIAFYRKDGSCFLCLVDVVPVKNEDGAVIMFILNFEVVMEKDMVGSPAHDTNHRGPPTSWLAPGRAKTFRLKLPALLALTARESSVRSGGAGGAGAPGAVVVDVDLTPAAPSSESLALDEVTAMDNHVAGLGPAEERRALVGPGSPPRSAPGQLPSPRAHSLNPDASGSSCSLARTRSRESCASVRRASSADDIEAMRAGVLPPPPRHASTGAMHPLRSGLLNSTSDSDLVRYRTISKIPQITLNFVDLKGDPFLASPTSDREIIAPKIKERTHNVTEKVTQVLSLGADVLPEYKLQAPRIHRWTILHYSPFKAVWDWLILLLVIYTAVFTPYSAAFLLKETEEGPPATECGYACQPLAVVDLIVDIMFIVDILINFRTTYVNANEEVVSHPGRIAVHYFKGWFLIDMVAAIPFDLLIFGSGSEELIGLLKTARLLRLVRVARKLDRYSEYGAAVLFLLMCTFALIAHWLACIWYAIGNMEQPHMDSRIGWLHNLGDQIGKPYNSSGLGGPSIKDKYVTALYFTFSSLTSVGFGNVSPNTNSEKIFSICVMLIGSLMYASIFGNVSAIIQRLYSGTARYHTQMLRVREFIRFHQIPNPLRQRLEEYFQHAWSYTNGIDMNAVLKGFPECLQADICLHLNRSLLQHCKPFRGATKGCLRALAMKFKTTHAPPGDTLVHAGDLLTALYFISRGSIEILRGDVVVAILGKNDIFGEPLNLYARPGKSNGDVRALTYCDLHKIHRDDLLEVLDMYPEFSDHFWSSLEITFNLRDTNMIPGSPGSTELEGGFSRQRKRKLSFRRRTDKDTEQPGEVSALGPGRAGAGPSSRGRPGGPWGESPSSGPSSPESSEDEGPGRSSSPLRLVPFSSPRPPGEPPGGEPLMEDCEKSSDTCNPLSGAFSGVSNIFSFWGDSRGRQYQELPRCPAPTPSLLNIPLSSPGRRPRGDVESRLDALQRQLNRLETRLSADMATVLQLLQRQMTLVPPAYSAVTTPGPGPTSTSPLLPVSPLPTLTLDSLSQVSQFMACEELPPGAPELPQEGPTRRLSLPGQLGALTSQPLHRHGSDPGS

[20] = Oral bioavailability in Alderley Park Han Wistar rat at 1 mg/kg using HPMC/tween suspension; assay type: ADME, organism-based; conditions: in vivo
Method in brief: (§4)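 Fed Han Wistar rats, two per study; oral HPMC/tween suspension at 1, 5 or 50 mg/kg as stated per line; IV reference 0.5 mg/kg in aqueous DMSO/cyclodextrin.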

Estrogen receptor [21] = molecular target: T1, Estrogen receptor; assay: Agonist activity at ER alpha in human MCF7 cells assessed as PR gene expression after 24 hrs by laser scanning imaging cytometer analysis; assay type: cell-based; conditions: read-out: IC50 (the source's name)
[22] = Drug metabolism in rat hepatocytes assessed as formation of sulphate metabolite by LC-UV-MS analysis; assay type: ADME, cell-based, Hepatocyte
[23] = Drug metabolism in rat hepatocytes assessed as formation of acyl glucuronide conjugates by LC-UV-MS analysis; assay type: ADME, cell-based, Hepatocyte
[24] = Drug metabolism in rat hepatocytes assessed as formation of glucuronide conjugates by LC-UV-MS analysis; assay type: ADME, cell-based, Hepatocyte
[25] = Drug metabolism in rat hepatocytes assessed as oxidation metabolite formation by LC-UV-MS analysis; assay type: ADME, cell-based, Hepatocyte
[26] = Oral bioavailability in Alderley Park Han Wistar rat at 50 mg/kg using HPMC/tween suspension; assay type: ADME, organism-based; conditions: in vivo; method in brief: as §4
[27] = Intrinsic clearance in mouse hepatocytes measured per 10^6 cells; assay type: ADME, cell-based, Hepatocyte; conditions: read-out: CLH
[28] = Dissociation constant, pKa of the compound in acidic medium by potentiometric analysis; assay type: physicochemical; method in brief: as §3
[29] = Oral bioavailability in CD-1 mouse at 20 mg/kg using propylene glycol suspension; assay type: ADME, organism-based; conditions: in vivo
Method in brief: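 Fed CD-1 mice, two per study; oral 20 mg/kg propylene glycol suspension; IV reference 0.5 mg/kg aqueous DMSO/cyclodextrin.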

[30] = Oral bioavailability in Alderley Park Han Wistar rat at 5 mg/kg using HPMC/tween suspension; assay type: ADME, organism-based; conditions: in vivo; method in brief: as §4
[31] = Oral bioavailability in Alderley Park Han Wistar rat at 2 mg/kg using propylene glycol solution; assay type: ADME, organism-based; conditions: in vivo
Method in brief: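 Fed Han Wistar rats, two per study; oral 2 mg/kg propylene glycol solution; IV reference 0.5 mg/kg aqueous DMSO/cyclodextrin.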

[32] = Clearance in CD-1 mouse at 0.5 mg/kg, iv; assay type: ADME, organism-based; set-up: dose 0.5 mg/kg, route intravenous; conditions: in vivo

fraction unbound [1]	Vd [2]	EC50 (MCF7)	fraction unbound [5]	logD [8]	pKa [9]	hepatocyte CLint [10]	IC50 (Estrogen receptor [11])	hepatocyte CLint [12]	IC50 (Estrogen receptor [13])	IC50 (Estrogen receptor [14])	solubility thermodynamic at 24 h [15]	Papp A→B [16]	clearance [18]	SMILES	also measured
< 0.0001	0.5 L/kg	0.3 µM	< 0.002	–	–	–	–	–	–	–	–	–	–	CC/C(=C(\c1ccccc1)c1ccc(/C=C/C(=O)O)cc1)c1ccccc1	Vd [3]: 1.1 L/kg; bioavailability [4]: 68%; bioavailability [6]: 62%; fraction unbound [7]: 0.064
–	–	–	–	3.1	7.6	37 µL/min/1e6 cells	0.01 µM	17 µL/min/1e6 cells	0.32 µM	–	–	–	–	Cc1cc2c(Cc3ccc(/C=C/C(=O)O)cc3)c(-c3ccc(OC(F)(F)F)cc3)c(=O)oc2cc1O	–
0.0032	1.7 L/kg	0.02 µM	0.0016	2.5	–	19 µL/min/1e6 cells	0.015 µM	7 µL/min/1e6 cells	0.1 µM	0.18 µM	> 470 µM	390 nm/s	0.9 L/h/kg	Cc1cc(OC(F)(F)F)ccc1-c1c(Oc2ccc(/C=C/C(=O)O)cc2)c2ccccc2oc1=O	EC50 (Estrogen receptor [21]): > 3.1 µM; pKa [17]: 3.7; bioavailability [20]: 35%
–	–	–	–	–	–	–	0.009 µM	–	1.28 µM	–	–	–	–	O=C(O)/C=C/c1ccc(Cc2c(-c3ccc(F)cc3)c(=O)oc3cc(O)ccc23)cc1	Drug metabolism [22]: metabolite_detected; Drug metabolism [23]: metabolite_detected; Drug metabolism [24]: metabolite_detected
–	–	–	–	1.2	–	81 µL/min/1e6 cells	0.1 µM	14 µL/min/1e6 cells	1 µM	–	–	–	–	Cc1cc(F)ccc1-c1c(Cc2ccc(/C=C/C(=O)O)cc2)c2ccc(CO)cc2oc1=O	Drug metabolism [25]: metabolite_detected
0.0051	0.9 L/kg	0.0045 µM	0.0025	1.6	7.1	50 µL/min/1e6 cells	0.0004 µM	32 µL/min/1e6 cells	0.021 µM	0.027 µM	> 2000 µM	190 nm/s	2.1 L/h/kg	Cc1cc(F)ccc1-c1c(Oc2ccc(/C=C/C(=O)O)cc2)c2ccc(O)cc2oc1=O	pKa [28]: 3.9; bioavailability [30]: 5%; hepatocyte CLint [27]: 68 µL/min/1e6 cells; fraction unbound [7]: 0.028

More lines, now with the values behind:

SMILES	fraction unbound [1]	Vd [2]	EC50 (MCF7)	fraction unbound [5]	logD [8]	pKa [9]	hepatocyte CLint [10]	IC50 (Estrogen receptor [11])	hepatocyte CLint [12]	IC50 (Estrogen receptor [13])	IC50 (Estrogen receptor [14])	solubility thermodynamic at 24 h [15]	Papp A→B [16]	clearance [18]	also measured
O=C(O)/C=C/c1ccc(Cc2c(-c3ccc(OC(F)(F)F)cc3)c(=O)oc3cc(O)ccc23)cc1	–	–	–	–	2.8	8.7	40 µL/min/1e6 cells	0.0016 µM	9 µL/min/1e6 cells	0.052 µM	–	–	–	–	–
Cc1cc(F)ccc1-c1c(Oc2ccc(/C=C/C(=O)O)cc2)c2ccccc2oc1=O	0.014	0.47 L/kg	–	0.005	2	–	27 µL/min/1e6 cells	0.072 µM	9 µL/min/1e6 cells	0.248 µM	0.33 µM	> 1500 µM	470 nm/s	1.38 L/h/kg	pKa [17]: 5.3; IC50 [19]: > 100 µM; bioavailability [20]: 47%
Cc1cc(F)ccc1-c1c(Oc2ccc(/C=C/C(=O)O)cc2)c2cc(F)c(O)cc2oc1=O	–	–	–	–	0.8	5.8	84 µL/min/1e6 cells	0.0074 µM	28 µL/min/1e6 cells	> 3 µM	–	–	–	–	–
Cc1c(O)ccc2c(Cc3ccc(/C=C/C(=O)O)cc3)c(-c3ccc(OC(F)(F)F)cc3)c(=O)oc12	–	–	–	–	3.4	8.5	39 µL/min/1e6 cells	0.28 µM	20 µL/min/1e6 cells	5.84 µM	–	–	–	–	–
Cc1cc(OC(F)(F)F)ccc1-c1c(Oc2ccc(/C=C/C(=O)O)cc2)c2ccc(O)cc2oc1=O	0.0037	0.7 L/kg	< 0.0001 µM	0.0012	2.1	8.2	41 µL/min/1e6 cells	0.0005 µM	11 µL/min/1e6 cells	0.0027 µM	0.0039 µM	97 µM (≈ 48.3 µg/mL)	150 nm/s	2.28 L/h/kg	bioavailability [26]: 0%; hepatocyte CLint [27]: 9 µL/min/1e6 cells; IC50 [19]: > 100 µM; fraction unbound [7]: 0.0084
O=C(O)/C=C/c1ccc(Cc2c(-c3ccccc3)c(=O)oc3cc(O)ccc23)cc1	0.0098	1.4 L/kg	0.26 µM	0.012	1.5	7.7	120 µL/min/1e6 cells	0.0081 µM	18 µL/min/1e6 cells	1.18 µM	1.5 µM	470 µM (≈ 187 µg/mL)	100 nm/s	4.02 L/h/kg	pKa [28]: 4.4; bioavailability [29]: 0%; Vd [3]: 4.7 L/kg; bioavailability [30]: 67%; hepatocyte CLint [27]: 87 µL/min/1e6 cells; bioavailability [31]: 0%; fraction unbound [7]: 0.012; clearance [32]: 12.6 L/h/kg
Cc1cc(F)ccc1-c1c(Cc2ccc(/C=C/C(=O)O)cc2)c2ccc(O)cc2oc1=O	–	–	–	–	2.1	7.7	81 µL/min/1e6 cells	0.0039 µM	11 µL/min/1e6 cells	0.117 µM	–	–	–	–	–
Cc1cc(F)ccc1-c1c(Cc2ccc(/C=C/C(=O)O)cc2)c2c(F)cc(O)cc2oc1=O	–	–	–	–	1.6	7.2	69 µL/min/1e6 cells	0.0013 µM	14 µL/min/1e6 cells	0.055 µM	–	–	–	–	Drug metabolism [24]: metabolite_detected
CC/C(=C(\c1ccc(O)cc1)c1ccc(/C=C/C(=O)O)cc1)c1ccccc1	0.0009	–	–	–	–	–	12 µL/min/1e6 cells	–	–	–	–	200 µM (≈ 74.1 µg/mL)	–	–	IC50 [19]: > 100 µM
